Consider two compounds from ChEMBL document CHEMBL4261636, “Design of Y2 Receptor Selective and Proteolytically Stable PYY3-36 Analogues” (J Med Chem, 2018).

The target in data set [1] is T1, Neuropeptide Y receptor type 2 (Homo sapiens, UniProt P49146).
T1 sequence (P49146 whole entry): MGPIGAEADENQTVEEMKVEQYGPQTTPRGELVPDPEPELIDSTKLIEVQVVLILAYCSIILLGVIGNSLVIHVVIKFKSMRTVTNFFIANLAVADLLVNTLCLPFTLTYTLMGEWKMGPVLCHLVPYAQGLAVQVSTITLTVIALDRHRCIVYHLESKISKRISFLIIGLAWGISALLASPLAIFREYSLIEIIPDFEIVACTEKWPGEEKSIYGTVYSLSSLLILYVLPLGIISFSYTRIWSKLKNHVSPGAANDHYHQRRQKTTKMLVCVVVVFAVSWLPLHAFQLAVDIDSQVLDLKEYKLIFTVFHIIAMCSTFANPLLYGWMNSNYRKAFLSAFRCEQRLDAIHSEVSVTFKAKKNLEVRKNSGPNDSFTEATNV
The data set is described as follows: Displacement of [125I]-PYY(1 to 36 residues) from human Y2R expressed in CHO cell membranes after 2 hrs by scintillation proximity assay. (In a radioligand displacement assay an active substance lowers the binding of a labelled ligand.)

The target of data set [2] is T2, Neuropeptide Y receptor type 5 (Mus musculus, UniProt O70342).
T2 sequence (O70342 whole entry): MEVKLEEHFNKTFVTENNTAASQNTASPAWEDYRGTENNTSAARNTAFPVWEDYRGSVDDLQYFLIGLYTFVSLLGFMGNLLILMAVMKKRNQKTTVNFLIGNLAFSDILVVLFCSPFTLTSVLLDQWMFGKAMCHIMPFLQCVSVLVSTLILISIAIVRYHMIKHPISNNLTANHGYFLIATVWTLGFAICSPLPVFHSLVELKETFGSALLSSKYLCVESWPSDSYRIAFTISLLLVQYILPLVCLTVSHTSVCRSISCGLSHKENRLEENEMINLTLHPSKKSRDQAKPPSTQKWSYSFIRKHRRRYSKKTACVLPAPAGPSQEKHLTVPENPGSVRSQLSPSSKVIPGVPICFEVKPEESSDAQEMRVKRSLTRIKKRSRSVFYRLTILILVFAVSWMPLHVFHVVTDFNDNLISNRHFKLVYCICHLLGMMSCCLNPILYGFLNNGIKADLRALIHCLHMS
The data set is described as follows: Displacement of [125I]-PYY(1 to 36 residues) from mouse Y5R expressed in HEK293 cell membranes after 2 hrs by scintillation proximity assay.

In data set [3] the target is T3, Neuropeptide Y receptor type 1 (Homo sapiens, UniProt P25929).
T3 sequence (P25929 whole entry): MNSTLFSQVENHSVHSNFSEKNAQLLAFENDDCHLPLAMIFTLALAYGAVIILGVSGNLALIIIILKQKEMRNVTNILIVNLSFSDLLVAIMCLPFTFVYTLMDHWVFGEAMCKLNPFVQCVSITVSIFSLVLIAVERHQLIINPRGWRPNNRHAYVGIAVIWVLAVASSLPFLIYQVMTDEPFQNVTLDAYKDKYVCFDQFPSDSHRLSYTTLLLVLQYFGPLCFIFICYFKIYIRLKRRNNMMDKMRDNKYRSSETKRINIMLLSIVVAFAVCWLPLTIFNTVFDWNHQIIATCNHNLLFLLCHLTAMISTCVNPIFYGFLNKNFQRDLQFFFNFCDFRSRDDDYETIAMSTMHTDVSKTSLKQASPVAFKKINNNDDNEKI
In words: Activation of human Y1R expressed in HEK293 cells assessed as inhibition of isoproterenol-induced increase in intracellular cAMP levels by calcium 5 dye-based FLIPR assay. In kind it is functional, cell-based. (Changes in cAMP serve as a functional read-out for many G protein-coupled receptors.)

The target of data set [4] is T3, Neuropeptide Y receptor type 1. The data set is described as follows: Displacement of [125I]-PYY(1 to 36 residues) from human Y1R expressed in BHK-21 cell membranes after 2 hrs by scintillation proximity assay.
The nature of data set [5]: Displacement of [125I]-PYY(1 to 36 residues) from mouse Y2R expressed in HEK293 cell membranes after 2 hrs by scintillation proximity assay.
A short description of data set [6]: Displacement of [125I]-PYY(1 to 36 residues) from mouse Y1R expressed in HEK293 cell membranes after 2 hrs by scintillation proximity assay.
Data set [7] addresses Neuropeptide Y receptor type 4 (Mus musculus, UniProt Q61041). In words: Displacement of [125I]-PP from mouse Y4R expressed in HEK293 cell membranes after 2 hrs by scintillation proximity assay.
For data set [8], the target named is T1, Neuropeptide Y receptor type 2. The data set is described as follows: Activation of human Y2R expressed in HEK293 cells assessed as inhibition of isoproterenol-induced increase in intracellular cAMP levels by calcium 5 dye-based FLIPR assay. The data set is classed as functional, cell-based.
In another data set the target is Dipeptidyl peptidase 4 (Sus scrofa, UniProt P22411). In words: Drug metabolism in minipig plasma assessed as DDP-4-meditaed GLP1(9 to 37 residues) formation by measuring half life at 1 uM by LC-MS analysis. In kind it is ADME. As to conditions: pig. The gist of the method:
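Heparinized mini-pig plasma diluted 4:1 with 0.1 M PBS pH 7.4, pre-warmed 30 min at 37°C with peptide, then combined (1 uM final) and kept at 37°C. Aliquots taken at 5–300 min were quenched in 3 volumes methanol with internal standard, centrifuged and water-diluted. Analysed by ESI+ QTOF LC-MS against 20–2000 nM plasma calibrators, with %-remaining normalised to the 15 min sample; n = 3.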

A value given as a limit tells only on which side of the number the result lay.

Neuropeptide Y receptor type 4, sequence (Q61041 whole entry): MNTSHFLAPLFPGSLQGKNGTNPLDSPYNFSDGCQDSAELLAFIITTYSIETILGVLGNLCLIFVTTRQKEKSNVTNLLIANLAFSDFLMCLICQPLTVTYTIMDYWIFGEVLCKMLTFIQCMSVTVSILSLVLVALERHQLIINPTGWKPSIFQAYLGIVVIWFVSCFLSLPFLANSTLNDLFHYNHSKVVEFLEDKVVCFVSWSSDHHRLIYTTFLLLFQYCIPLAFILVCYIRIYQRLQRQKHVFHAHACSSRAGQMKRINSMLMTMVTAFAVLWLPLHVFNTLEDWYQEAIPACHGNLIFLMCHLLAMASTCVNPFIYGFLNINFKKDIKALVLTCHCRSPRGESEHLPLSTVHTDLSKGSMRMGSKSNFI
Dipeptidyl peptidase 4, sequence (P22411 whole entry, the tested form may be a part): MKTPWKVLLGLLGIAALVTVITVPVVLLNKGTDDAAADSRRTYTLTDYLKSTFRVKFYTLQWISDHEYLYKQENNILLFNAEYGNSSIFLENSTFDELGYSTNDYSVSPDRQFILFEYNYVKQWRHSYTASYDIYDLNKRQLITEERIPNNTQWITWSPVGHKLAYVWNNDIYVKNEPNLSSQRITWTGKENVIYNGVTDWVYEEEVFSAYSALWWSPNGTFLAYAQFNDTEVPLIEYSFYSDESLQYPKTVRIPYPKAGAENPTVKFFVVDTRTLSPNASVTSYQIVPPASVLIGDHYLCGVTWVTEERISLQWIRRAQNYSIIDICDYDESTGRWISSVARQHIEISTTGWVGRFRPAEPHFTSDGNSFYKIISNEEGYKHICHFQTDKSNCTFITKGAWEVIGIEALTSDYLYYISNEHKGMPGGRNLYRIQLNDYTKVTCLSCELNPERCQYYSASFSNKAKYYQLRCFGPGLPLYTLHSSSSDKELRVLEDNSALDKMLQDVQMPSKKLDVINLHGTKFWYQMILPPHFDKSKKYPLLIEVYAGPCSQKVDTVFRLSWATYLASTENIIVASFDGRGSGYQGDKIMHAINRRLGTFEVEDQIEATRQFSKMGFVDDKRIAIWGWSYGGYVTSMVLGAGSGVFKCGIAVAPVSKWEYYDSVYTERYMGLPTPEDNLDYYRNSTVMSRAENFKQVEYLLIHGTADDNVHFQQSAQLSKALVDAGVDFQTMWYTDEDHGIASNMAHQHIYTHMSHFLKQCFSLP

As to `CC[C@H](C)[C@H](NC(=O)[C@H](Cc1ccc(O)cc1)NC(=O)[C@H](CCCNC(=N)N)NC(=O)[C@H](CCCNC(=N)N)NC(=O)[C@H](CC(C)C)NC(=O)[C@H](CC(=O)O)NC(=O)[C@H](C)NC(=O)[C@H](C)NC(=O)[C@H](Cc1ccc(O)cc1)NC(=O)[C@H](CCC(N)=O)NC(=O)[C@H](C)NC(=O)[C@H](CCSC)NC(=O)[C@H](CCC(N)=O)NC(=O)[C@H](CCC(=O)O)NC(=O)[C@@H]1CCCN1C(=O)[C@@H](NC(=O)[C@H](C)NC(=O)[C@H](CC(N)=O)NC(=O)[C@H](CC(=O)O)NC(=O)CNC(=O)[C@@H]1CCCN1C(=O)[C@H](Cc1ccc(O)cc1)NC(=O)[C@@H](NC(=O)[C@@H]1CCCN1C(=O)[C@H](CCC(=O)O)NC(=O)[C@H](CC(C)C)NC(=O)[C@@H]1CCCN1C(=O)[C@H](C)N)C(C)C)[C@@H](C)O)C(=O)N[C@@H](CC(N)=O)C(=O)N[C@@H](CCSC)C(=O)N[C@@H](CC(C)C)C(=O)N[C@H](C(=O)N[C@@H](CCCNC(=N)N)C(=O)N1CCC[C@H]1C(=O)N[C@@H](CCCNC(=N)N)C(=O)N[C@@H](Cc1ccc(O)cc1)C(=O)O)[C@@H](C)O`, the Ki in data set [1] was determined as 5000 nM; in data set [4], 50 nM. For the same compound, the EC50 in data set [2] was 2.5 nM; in data set [3] (read-out: EC50), greater than 30 nM; in [3] (read-out: pEC50 (converted)), greater than 31.6 nM; in data set [7], 0.1 nM; in data set [8] (read-out: EC50), greater than 30 nM; in data set [8] (read-out: pEC50 (converted)) it was greater than 31.6 nM. Moreover, the IC50 in data set [5] is greater than 1000 nM; in data set [6], 10 nM. Further, the pIC50 in [5] is less than 6; in [6], 8.
With `CC[C@H](C)[C@H](NC(=O)[C@H](Cc1ccccc1)NC(=O)[C@H](CCC(=O)O)NC(=O)[C@H](CCCCN)NC(=O)[C@H](C)NC(=O)[C@H](C)NC(=O)[C@H](CCC(N)=O)NC(=O)CNC(=O)[C@H](CCC(=O)O)NC(=O)[C@H](CC(C)C)NC(=O)[C@H](Cc1ccc(O)cc1)NC(=O)[C@H](CO)NC(=O)[C@H](CO)NC(=O)[C@@H](NC(=O)[C@H](CC(=O)O)NC(=O)[C@H](CO)NC(=O)[C@@H](NC(=O)[C@H](Cc1ccccc1)NC(=O)[C@@H](NC(=O)CNC(=O)[C@H](CCC(=O)O)NC(=O)[C@H](C)NC(=O)[C@@H](N)Cc1c[nH]cn1)[C@@H](C)O)[C@@H](C)O)C(C)C)C(=O)N[C@@H](C)C(=O)N[C@@H](Cc1c[nH]c2ccccc12)C(=O)N[C@@H](CC(C)C)C(=O)N[C@H](C(=O)N[C@@H](CCCCN)C(=O)NCC(=O)N[C@@H](CCCN=C(N)N)C(=O)NCC(=O)O)C(C)C`, the t1/2 on Dipeptidyl peptidase 4 was 46 min.

One may read the Ki as the equilibrium dissociation constant of an inhibitor or competing ligand from its target. Usually IC50 stands for the midpoint of a concentration-inhibition curve. A low value points to inhibition by little substance. What is called pIC50 is the negative decadic logarithm of the IC50, by convention in mol/L. The low end stands for a high IC50, the high end for a low IC50.
